As a reminder, the inhibition is the change of the read-out against control, counted positive when it falls. Usually AUC(0-t) stands for the area under the concentration-time curve up to a stated or last time point. Lower therefore signals low exposure. Broadly, the half-life is the time in which the quantity being followed falls by half. Low values mean fast loss, high ones slow loss.

The record followed here is ChEMBL document CHEMBL4196175, “First SAR Study for Overriding NRAS Mutant Driven Acute Myeloid Leukemia” (J Med Chem, 2018).

Calls of active or inactive are those of the source. The calls are words filed in the database; no cut-off is given here.

Series [1] concerns the target T1, Activated CDC42 kinase 1 (Homo sapiens, UniProt Q07912). In words: Inhibition of ACK1 in human OCI-AML3 cells harboring NRAS Q61L mutant assessed as reduction in P70S6K1 phosphorylation at Thr421/Ser424 after 2 hrs by Western blot analysis. Type of series: cell-based. The procedure, abridged:
(§1)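 Ba/F3-NRAS-G12D or OCI-AML3 cells exposed 2 h to compounds (1 µM, or a dose series in OCI-AML3); phospho-p70S6K1, phospho-AKT S473, phospho-JNK and phospho-p38 assessed by western blot, actin as loading control.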
(In western blotting, separated proteins are transferred to a membrane and probed.)

Series [2] deals with T1, Activated CDC42 kinase 1. Kind of series: Inhibition of ACK1 in human OCI-AML3 cells harboring NRAS Q61L mutant assessed as reduction in AKT phosphorylation at S473 after 2 hrs by Western blot analysis. In kind it is cell-based. The procedure, abridged:
as §1

Series [3] deals with T2, Mitogen-activated protein kinase kinase kinase kinase 2 (Homo sapiens) (UniProt Q12851).
T2 sequence (whole entry): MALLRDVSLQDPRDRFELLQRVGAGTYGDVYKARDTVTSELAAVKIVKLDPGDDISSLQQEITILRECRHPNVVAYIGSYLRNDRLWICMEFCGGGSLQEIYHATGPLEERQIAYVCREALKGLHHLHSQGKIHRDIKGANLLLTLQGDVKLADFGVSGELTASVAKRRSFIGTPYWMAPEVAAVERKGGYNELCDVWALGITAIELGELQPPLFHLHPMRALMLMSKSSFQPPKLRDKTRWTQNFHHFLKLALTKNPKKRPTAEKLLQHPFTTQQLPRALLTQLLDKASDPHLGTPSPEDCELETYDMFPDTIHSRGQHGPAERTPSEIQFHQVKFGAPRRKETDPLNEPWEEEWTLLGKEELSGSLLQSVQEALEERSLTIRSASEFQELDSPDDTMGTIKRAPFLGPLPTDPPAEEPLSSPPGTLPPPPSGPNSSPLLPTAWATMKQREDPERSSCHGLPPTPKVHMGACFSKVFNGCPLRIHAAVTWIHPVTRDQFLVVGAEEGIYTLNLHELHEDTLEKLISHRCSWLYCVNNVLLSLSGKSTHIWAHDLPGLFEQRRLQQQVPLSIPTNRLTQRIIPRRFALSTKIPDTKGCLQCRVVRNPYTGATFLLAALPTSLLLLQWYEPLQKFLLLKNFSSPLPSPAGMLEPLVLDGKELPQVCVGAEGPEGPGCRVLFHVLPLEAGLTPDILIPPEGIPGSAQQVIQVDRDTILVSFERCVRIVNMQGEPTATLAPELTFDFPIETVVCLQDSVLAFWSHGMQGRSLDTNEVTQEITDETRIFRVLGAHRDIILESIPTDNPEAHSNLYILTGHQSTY
In words: Inhibition of GCK in human OCI-AML3 cells harboring NRAS Q61L mutant assessed as reduction in p38 phosphorylation at Thr180/Tyr182 after 2 hrs by Western blot analysis. Type of series: cell-based. The procedure, abridged:
as §1

Series [4] has as its system BaF3. Kind of series: Induction of apoptosis in mouse BA/F3 cells expressing NRAS-G12D mutant assessed as decrease in bcl2 levels at 1 uM after 24 hrs by Western blot analysis. In kind it is functional, cell-based. The procedure, abridged:
(§2)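 Cells treated 24 h with indicated concentrations (1 µM; 5 µM also used in Ba/F3-NRAS-G12D); cleaved PARP, cleaved caspase 3, bcl-2 and MCL1 detected by western blot with actin as loading control.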

Series [5] has as its system OCI-AML-3. In words: Induction of apoptosis in human OCI-AML3 cells harboring NRAS Q61L mutant assessed as increase in cleaved PARP levels at 1 uM after 24 hrs by Western blot analysis. In kind it is functional, cell-based. In a few lines: as §2
Series [6] has as its system OCI-AML-3. Kind of series: Induction of apoptosis in human OCI-AML3 cells harboring NRAS Q61L mutant assessed as increase in cleaved caspase-3 levels at 1 uM after 24 hrs by Western blot analysis. In kind it is functional, cell-based. The procedure, abridged: as §2
The subject of series [7] is OCI-AML-3. Kind of series: Induction of apoptosis in human OCI-AML3 cells harboring NRAS Q61L mutant assessed as decrease in bcl2 levels at 1 uM after 24 hrs by Western blot analysis. In kind it is functional, cell-based. The procedure, abridged:
as §2

Series [8] relates to OCI-AML-3. Kind of series: Induction of apoptosis in human OCI-AML3 cells harboring NRAS Q61L mutant assessed as decrease in mcl1 levels at 1 uM after 24 hrs by Western blot analysis. Type of series: functional, cell-based. In a few lines:
as §2

In series [9] the test system is OCI-AML-3. In words: Induction of apoptosis in human OCI-AML3 cells harboring NRAS Q61L mutant assessed as increase in apoptotic cells at 1 uM after 24 hrs by annexin V/propidium iodide staining based FACS analysis relative to control. In kind it is functional. In a few lines:
(§3)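 Apoptosis scored by flow cytometry after FITC-annexin V/propidium iodide dual staining following 24 h exposure, at 1 µM or a range of indicated concentrations; three independent experiments, mean with SD, one-way ANOVA.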
On the technique in general: In flow cytometry, cells or beads pass a laser one at a time.

In series [10] the test system is OCI-AML-3. In words: Cell cycle arrest in human OCI-AML3 cells harboring NRAS Q61L mutant assessed as accumulation at G0/G1 phase at 1 uM after 24 hrs by propidium iodide staining based FACS analysis. Type of series: functional. The procedure, abridged:
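OCI-AML3 cells treated 24 h at indicated concentrations, including 1 µM; cell-cycle phase distribution measured by flow cytometry after propidium iodide staining.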

Series [11] in a line: AUClast in mouse at 10 mg/kg, po. The note with it: in vivo. In kind it is ADME, organism-based. More on the design: dose 10 mg/kg, time 0 - last, route oral.
A short description of series [12]: Half life in mouse at 10 mg/kg, po. Type of series: ADME, organism-based. The note with it: in vivo.
Series [13] has as its target Ephrin type-B receptor 1 (Homo sapiens) (UniProt P54762). In words: Inhibition of human EphB1 at 1 uM relative to control.
Series [14] addresses Tyrosine-protein kinase CSK (Homo sapiens) (UniProt P41240). In words: Inhibition of human CSK at 1 uM relative to control.
Series [15] concerns the target Serine/threonine-protein kinase A-Raf (Homo sapiens) (UniProt P10398). In words: Inhibition of human ARAF at 1 uM relative to control.
Series [16] has as its target Tyrosine-protein kinase JAK1 (Homo sapiens) (UniProt P23458). Kind of series: Inhibition of human JAK1 at 1 uM relative to control.
Series [17] addresses Serine/threonine-protein kinase SIK1 (Homo sapiens) (UniProt P57059). Kind of series: Inhibition of human SIK1 at 1 uM relative to control.
For series [18], the system named is OCI-AML-3. Kind of series: Induction of apoptosis in human OCI-AML3 cells harboring NRAS Q61L mutant assessed as increase in apoptotic cells after 24 hrs by annexin V/propidium iodide staining based FACS analysis. In kind it is functional, cell-based. The procedure, abridged: as §3
Series [19] has as its system BaF3. Kind of series: Antileukemic activity against mouse BA/F3 cells harboring NRAS-G12D mutant allografted in immunodeficient mouse assessed as median survival time at 25 mg/kg/day, po qd administered on day 6 post implantation (reference value: 23 days). Type of series: functional.
Series [20] concerns Mus musculus. Kind of series: Toxicity in immunodeficient mouse allografted with mouse BA/F3 cells harboring NRAS-G12D mutant assessed as body weight loss at 15 to 25 mg/kg/day, po qd administered on day 6 post implantation. In kind it is organism-based. As to conditions: in vivo. In a few lines:
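Immunodeficient mice were given Ba/F3-NRAS-G12D/luciferase cells by tail-vein injection and then dosed orally once daily, with a vehicle-only cohort as control. Body weight was followed during treatment. The bioluminescence cohorts had n=4 and were treated for 3 weeks.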

Series [21] has as its target RAF proto-oncogene serine/threonine-protein kinase (Homo sapiens) (UniProt P04049). The note with it: 1 uM.
Series [22] addresses T2, Mitogen-activated protein kinase kinase kinase kinase 2 (Homo sapiens). As to conditions: 1 uM.

T1 sequence (Q07912 whole entry, looked up): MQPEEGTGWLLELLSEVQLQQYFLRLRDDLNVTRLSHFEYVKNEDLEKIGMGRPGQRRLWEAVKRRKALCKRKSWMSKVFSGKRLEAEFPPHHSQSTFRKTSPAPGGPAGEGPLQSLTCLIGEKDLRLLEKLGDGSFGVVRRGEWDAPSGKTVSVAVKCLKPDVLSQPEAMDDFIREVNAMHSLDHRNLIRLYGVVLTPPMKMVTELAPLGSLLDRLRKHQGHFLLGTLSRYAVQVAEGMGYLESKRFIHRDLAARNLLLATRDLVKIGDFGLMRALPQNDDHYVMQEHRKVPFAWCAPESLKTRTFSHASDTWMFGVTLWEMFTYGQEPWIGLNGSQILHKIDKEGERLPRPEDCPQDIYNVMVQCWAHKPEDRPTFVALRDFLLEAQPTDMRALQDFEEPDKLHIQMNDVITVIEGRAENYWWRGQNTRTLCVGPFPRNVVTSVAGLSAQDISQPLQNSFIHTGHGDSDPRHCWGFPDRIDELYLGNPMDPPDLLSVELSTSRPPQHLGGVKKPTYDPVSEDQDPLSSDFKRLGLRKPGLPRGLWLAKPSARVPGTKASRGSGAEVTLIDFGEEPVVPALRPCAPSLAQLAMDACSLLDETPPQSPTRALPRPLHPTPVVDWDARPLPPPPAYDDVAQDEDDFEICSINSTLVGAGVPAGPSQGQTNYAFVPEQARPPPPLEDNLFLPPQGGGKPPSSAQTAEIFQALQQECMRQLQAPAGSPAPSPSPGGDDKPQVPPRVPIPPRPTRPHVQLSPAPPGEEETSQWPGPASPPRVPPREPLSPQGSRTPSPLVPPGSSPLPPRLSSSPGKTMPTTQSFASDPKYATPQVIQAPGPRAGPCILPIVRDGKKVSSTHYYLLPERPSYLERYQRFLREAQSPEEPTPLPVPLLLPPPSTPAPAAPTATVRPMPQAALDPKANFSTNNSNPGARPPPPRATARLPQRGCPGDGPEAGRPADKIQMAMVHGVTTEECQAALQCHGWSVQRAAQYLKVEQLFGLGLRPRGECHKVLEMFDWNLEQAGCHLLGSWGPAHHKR
RAF proto-oncogene serine/threonine-protein kinase (Homo sapiens), sequence (P04049 whole entry): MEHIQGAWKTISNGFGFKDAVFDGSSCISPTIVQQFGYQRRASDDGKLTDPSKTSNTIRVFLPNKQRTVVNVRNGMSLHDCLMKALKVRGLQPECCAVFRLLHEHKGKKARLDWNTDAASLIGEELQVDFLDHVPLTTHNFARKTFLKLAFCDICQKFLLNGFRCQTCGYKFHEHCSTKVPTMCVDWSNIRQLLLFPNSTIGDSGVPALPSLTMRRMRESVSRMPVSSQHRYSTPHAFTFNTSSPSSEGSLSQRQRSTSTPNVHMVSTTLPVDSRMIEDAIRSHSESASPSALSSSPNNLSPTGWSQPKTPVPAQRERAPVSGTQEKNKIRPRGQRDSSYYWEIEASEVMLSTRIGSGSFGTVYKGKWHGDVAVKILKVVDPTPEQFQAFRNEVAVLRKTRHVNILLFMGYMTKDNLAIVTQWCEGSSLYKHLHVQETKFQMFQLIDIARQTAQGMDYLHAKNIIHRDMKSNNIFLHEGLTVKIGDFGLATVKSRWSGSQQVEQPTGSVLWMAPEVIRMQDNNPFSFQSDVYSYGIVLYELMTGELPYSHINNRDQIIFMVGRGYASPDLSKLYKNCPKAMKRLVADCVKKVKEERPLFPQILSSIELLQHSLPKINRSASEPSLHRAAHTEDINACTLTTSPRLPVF
Serine/threonine-protein kinase SIK1 (Homo sapiens), sequence (P57059 whole entry): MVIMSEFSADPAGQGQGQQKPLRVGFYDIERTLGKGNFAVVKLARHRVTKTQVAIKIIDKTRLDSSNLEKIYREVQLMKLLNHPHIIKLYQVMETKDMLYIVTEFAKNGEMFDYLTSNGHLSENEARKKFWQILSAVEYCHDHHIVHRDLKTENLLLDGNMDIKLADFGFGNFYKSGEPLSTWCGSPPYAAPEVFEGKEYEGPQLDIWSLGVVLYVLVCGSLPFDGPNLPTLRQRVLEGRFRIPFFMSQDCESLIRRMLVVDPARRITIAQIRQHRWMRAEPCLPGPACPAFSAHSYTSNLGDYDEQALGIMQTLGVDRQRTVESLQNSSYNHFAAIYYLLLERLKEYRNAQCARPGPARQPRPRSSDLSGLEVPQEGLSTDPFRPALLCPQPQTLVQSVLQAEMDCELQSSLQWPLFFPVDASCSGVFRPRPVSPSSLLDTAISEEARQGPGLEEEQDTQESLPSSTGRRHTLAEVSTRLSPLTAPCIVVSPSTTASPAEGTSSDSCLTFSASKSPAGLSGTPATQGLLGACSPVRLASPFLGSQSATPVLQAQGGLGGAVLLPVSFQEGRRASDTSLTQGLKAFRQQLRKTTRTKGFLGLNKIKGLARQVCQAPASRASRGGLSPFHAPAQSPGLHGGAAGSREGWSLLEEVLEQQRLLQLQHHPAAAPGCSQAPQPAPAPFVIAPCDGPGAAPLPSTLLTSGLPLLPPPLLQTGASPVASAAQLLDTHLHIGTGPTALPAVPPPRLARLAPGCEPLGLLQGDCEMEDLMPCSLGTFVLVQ
Serine/threonine-protein kinase A-Raf (Homo sapiens), sequence (P10398 whole entry): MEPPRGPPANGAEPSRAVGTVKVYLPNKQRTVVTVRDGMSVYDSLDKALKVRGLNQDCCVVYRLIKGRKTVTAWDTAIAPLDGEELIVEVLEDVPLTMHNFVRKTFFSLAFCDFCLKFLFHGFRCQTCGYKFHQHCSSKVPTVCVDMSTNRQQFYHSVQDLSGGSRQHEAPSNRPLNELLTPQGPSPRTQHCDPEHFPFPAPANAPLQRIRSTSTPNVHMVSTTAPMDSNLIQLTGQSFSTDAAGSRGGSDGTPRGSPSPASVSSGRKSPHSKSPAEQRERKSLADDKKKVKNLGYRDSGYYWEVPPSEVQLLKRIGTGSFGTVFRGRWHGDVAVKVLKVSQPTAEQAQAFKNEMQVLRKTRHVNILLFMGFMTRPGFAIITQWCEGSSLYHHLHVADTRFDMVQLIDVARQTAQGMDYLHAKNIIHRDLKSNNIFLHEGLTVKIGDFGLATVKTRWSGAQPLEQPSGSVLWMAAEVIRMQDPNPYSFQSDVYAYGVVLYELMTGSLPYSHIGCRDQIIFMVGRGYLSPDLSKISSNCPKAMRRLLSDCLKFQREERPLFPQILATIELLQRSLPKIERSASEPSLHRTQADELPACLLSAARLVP
Ephrin type-B receptor 1 (Homo sapiens), sequence (P54762 whole entry): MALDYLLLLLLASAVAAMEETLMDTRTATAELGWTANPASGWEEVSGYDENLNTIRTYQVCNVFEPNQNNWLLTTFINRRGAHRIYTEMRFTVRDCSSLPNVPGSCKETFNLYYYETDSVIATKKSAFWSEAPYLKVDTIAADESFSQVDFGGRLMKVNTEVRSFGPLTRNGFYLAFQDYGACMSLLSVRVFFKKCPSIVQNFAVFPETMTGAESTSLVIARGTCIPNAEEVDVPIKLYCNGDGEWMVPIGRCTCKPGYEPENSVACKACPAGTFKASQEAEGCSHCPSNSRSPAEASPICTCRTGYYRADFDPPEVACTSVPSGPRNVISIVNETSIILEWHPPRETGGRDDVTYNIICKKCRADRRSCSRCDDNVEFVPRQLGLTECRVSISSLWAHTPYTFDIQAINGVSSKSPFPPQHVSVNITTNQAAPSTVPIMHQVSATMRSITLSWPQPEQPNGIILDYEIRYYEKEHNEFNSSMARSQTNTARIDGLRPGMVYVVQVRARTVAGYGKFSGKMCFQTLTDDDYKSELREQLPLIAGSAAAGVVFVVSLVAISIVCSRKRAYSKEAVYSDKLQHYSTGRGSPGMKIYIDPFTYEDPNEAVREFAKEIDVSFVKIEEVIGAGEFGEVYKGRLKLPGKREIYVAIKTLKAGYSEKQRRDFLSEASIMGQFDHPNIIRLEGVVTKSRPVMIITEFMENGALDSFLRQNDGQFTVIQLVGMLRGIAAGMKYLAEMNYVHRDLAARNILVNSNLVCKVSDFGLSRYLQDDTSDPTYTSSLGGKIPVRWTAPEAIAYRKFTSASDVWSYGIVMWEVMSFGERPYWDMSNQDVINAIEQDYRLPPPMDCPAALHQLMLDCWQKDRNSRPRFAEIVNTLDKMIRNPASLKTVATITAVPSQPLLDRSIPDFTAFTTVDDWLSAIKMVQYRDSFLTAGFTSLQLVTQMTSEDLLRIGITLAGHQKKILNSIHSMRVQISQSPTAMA
Tyrosine-protein kinase CSK (Homo sapiens), sequence (P41240 2-450 limits assumed): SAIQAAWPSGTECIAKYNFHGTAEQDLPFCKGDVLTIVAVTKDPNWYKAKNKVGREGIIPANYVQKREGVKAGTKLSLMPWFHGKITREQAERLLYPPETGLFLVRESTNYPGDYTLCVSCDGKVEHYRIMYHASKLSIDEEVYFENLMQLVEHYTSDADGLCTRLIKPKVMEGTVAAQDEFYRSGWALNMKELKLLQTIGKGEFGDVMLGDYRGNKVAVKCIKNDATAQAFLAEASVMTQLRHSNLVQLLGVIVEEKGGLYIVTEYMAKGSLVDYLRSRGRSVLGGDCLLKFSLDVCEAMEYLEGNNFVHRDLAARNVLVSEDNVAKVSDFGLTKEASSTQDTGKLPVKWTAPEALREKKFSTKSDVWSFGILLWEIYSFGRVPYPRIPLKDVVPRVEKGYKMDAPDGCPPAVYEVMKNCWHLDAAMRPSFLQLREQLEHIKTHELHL

In the case of `CC(=O)N1CCN(c2ccc(Nc3ncc4c(n3)N(C)C(=O)N(c3cc(NC(=O)c5cccc(C(F)(F)F)c5)ccc3C)C4)cn2)CC1`, the inhibition result in series [1], in series [2] and in series [3] was “Dose-dependent effect” each time. Moreover, the result in series [4], in [5], in series [6], in [7], in [8] and in series [10] was Active. The Activity in series [9] is 15 - 30%.

`Cc1ccc(NC(=O)c2cccc(C(F)(F)F)c2)cc1N1Cc2cnc(N)nc2N(C)C1=O` gave an AUC(0-t) in series [11] of 36400 ng·h/mL. In series [12], this compound had a half-life of 12.4 h. Also, the inhibition entry in series [1] is “Dose-dependent effect”; in [2], “Dose-dependent effect”; in [3], “Dose-dependent effect”; in series [13], 96.9%; in series [14], 98.9%; in [15] it was 99%. Moreover, the inhibition in [16] stood at 94.9%; in series [17], 91.6%; in [21] it was 99.4%; in series [22], 93.8%. Also, the result in series [5], in series [6], in series [7], in [8] and in series [10] was Active. Besides, the Activity in series [9] is 15 - 30%; in series [18] it was “Dose-dependent effect”; in [20], “Non-Toxic”. Also, in [19], the MSD amounted to 35 days.
